Assay results as given in ChEMBL document CHEMBL1132190, “Synthesis of 1-substituted 3-(chloromethyl)-6-aminoindoline (6-amino-seco-CI) DNA minor groove alkylating agents and structure-activity relationships for their cytotoxicity” (J Med Chem, 1999).
Converted amounts (≈) assume the structure as drawn.

Columns and labels:
UV4 = assay: Cytotoxicity in chinese hamster ovary tumor cell line -UV4 (repair deffective ERCC-1 mutant), by growth inhibition assay.; format: functional, cell-based; conditions: Cricetulus griseus
Summary of the method: (§1)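 Log-phase monolayers in α-MEM with 5% FBS, no antibiotics; seeded at 200 (AA8), 300 (UV4) or 50 (EMT6) cells/well. After 24 h, exposed to drug (DMSO stock, final DMSO <1%, medium pH 7.4) for 4 h at 37 °C, 5% CO₂, aerobic. Washed, then regrown 4 days. Methylene blue staining read cell density. IC50 = 50% growth inhibition versus same-plate controls.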

SK-OV-3 = assay: Cytotoxicity in human ovarian tumor cell line-SKOV3, by growth inhibition assay.; format: functional, cell-based
Summary of the method: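 SKOV3 log-phase monolayers in α-MEM with 5% FBS, no antibiotics; 600 cells/well. After 24 h, 4 h aerobic drug exposure at 37 °C, 5% CO₂ (DMSO stock, final DMSO <1%, medium pH 7.4). Washed, then regrown 5 days. Methylene blue staining gave cell density. IC50 = 50% growth inhibition versus controls on the same plate.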

[1] = Solubility in 0.1 M phosphate buffer (pH 7.0) at room temperature.; format: physicochemical; conditions: read-out: S
Summary of the method: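 Solid suspended in 0.1 M phosphate buffer pH 7.0, sonicated 5 min at room temperature, centrifuged 5 min. Supernatant assayed by HPLC against a standard curve of known concentrations in acetonitrile. Three determinations, averaged.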

CHO-AA8 = assay: Cytotoxicity in chinese hamster ovary tumor cell line-AA8, by growth inhibition assay.; format: functional, cell-based; conditions: Cricetulus griseus; summary of the method: as §1
EMT6 = assay: Cytotoxicity in murine mammary carcinoma tumor cell line-EMT6, by growth inhibition assay.; format: functional, cell-based; conditions: Mus musculus; summary of the method: as §1

solubility [1] [µM] | Compound | IC50 (UV4) [nM] | IC50 (SK-OV-3) [nM] | IC50 (CHO-AA8) [nM] | IC50 (EMT6) [nM]
23 (≈ 8.18 µg/mL) | COc1ccc2[nH]c(C(=O)N3CC(CCl)c4ccc(N)cc43)cc2c1 (stereo not given) | 47 | 670 | 310 | 230
– | Nc1ccc2c(c1)N(C(=O)c1cc3cc(NC(=O)c4cc5ccccc5o4)ccc3[nH]1)CC2CCl (stereo not given) | 87 | 600 | 160 | 190
– | COc1ccc2oc(C(=O)N3CC(CCl)c4ccc(N)cc43)cc2c1 (stereo not given) | 120 | 1100 | 880 | 640
– | COc1ccc2[nH]c(S(=O)(=O)N3CC(CCl)c4ccc(N)cc43)cc2c1 (stereo not given) | 4300 | 2700 | 8200 | 4900
47 (≈ 20.8 µg/mL) | COc1cc(OCCN(C)C)c2[nH]c(C(=O)N3CC(CCl)c4ccc(N)cc43)cc2c1 (stereo not given) | 29 | 160 | 140 | 90
700 (≈ 289 µg/mL) | CN(C)CCOc1ccc2[nH]c(C(=O)N3CC(CCl)c4ccc(N)cc43)cc2c1 (stereo not given) | 44 | 260 | 160 | 120
– | CCCC(=O)Nc1cc(/C=C/C(=O)N2CC(CCl)c3ccc(N)cc32)n(C)c1 (stereo not given) | 310 | 1900 | 2100 | 910
> 1200 | COc1cc2cc(C(=O)N3CC(CCl)c4ccc(N)cc43)[nH]c2cc1OCCN(C)C (stereo not given) | 39 | 150 | 220 | 110
– | COc1ccc2oc(S(=O)(=O)N3CC(CCl)c4ccc(N)cc43)cc2c1 (stereo not given) | 2800 | 4400 | 6600 | 2600

Compound | solubility [1] [µM] | IC50 (UV4) [nM] | IC50 (SK-OV-3) [nM] | IC50 (CHO-AA8) [nM] | IC50 (EMT6) [nM]
COc1cc2cc(C(=O)N3CC(CCl)c4ccc(N)cc43)[nH]c2c(OC)c1OC (stereo not given) | 32 (≈ 13.3 µg/mL) | 55 | 630 | 350 | 270
